Screening results deposited in PubChem BioAssay by several laboratories.
Sampled rows, rich in hits. Any-hit rate of the full collection: about 3.7%.
MT stabilizer: stabilizes microtubules in HeLa cells; HeLa tubulin immunostaining HCS, 24 h; share of cells brighter than vehicle mean+2SD; % tubulin-high responders, % at 10 µM; 0.83% of 200,000 active;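 active = plate Z-score above 3 for both tubulin-high and condensed-nucleus cell shares, with cell loss under 80%, at 10 µM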;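 also: anti alpha tubulin signal scored within the nucleus-defined area of each cell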
Cl transport mod: modulators of human KCC2 chloride dependent transport | Q9H2X9 | KCC2 cells, thallium flux FluoZin-2 fluorescence | B-score of Tl+ flux slope (higher = more flux/activation; lower = inhibition) at 10 µM | 2.2% of 190,000 active | AID 1456;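 active = thallium flux slope and its plate-corrected score both differing from the plate sample mean at a set confidence after two filtering rounds, in either direction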;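 also: slope of fluorescence scaled to starting intensity during 10 to 20 s after thallium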
Target sequence (Q9H2X9 whole entry, looked up): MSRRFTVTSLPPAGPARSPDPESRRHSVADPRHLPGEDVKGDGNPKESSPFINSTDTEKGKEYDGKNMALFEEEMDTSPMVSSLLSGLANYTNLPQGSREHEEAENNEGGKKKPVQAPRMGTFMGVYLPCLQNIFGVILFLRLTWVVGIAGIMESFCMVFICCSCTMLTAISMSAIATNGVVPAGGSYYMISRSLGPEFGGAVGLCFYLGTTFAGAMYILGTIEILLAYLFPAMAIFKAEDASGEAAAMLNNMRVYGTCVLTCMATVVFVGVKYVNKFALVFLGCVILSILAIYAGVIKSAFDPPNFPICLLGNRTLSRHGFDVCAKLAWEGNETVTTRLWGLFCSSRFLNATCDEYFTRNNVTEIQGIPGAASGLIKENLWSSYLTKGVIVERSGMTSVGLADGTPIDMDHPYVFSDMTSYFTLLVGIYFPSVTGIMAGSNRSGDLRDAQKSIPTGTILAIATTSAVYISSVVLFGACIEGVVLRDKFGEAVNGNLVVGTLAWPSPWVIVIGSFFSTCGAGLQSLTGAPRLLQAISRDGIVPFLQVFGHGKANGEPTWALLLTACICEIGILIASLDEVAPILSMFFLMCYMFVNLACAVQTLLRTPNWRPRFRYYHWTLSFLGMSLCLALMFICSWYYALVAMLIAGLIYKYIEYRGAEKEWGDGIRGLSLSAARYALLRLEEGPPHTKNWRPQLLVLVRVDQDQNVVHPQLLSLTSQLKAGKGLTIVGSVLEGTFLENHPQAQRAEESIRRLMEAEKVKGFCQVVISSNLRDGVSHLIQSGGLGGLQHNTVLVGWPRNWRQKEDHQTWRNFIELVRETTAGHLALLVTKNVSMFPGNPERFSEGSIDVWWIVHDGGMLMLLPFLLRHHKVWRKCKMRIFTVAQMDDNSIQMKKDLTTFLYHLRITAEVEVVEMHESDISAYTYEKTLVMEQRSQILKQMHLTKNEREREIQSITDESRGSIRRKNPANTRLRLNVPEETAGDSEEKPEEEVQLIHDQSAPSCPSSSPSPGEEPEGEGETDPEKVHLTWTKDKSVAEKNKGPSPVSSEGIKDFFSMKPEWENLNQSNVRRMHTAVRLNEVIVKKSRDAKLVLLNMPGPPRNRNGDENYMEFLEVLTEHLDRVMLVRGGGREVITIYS
ROMK primary: modulates human ROMK potassium channel activity; P48048; Tet-inducible ROMK, thallium flux fluorescence; actives lie on both sides; B-score at 10 µM; 2% of 130,000 active; AID 1918;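 active = signal ratio slope over the read window, or its plate-corrected B-score, at least 3 SD from the plate mean, either direction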;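 also: B-score of the F/F0 ratio slope over 7 to 12 s after thallium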
DTT redox prof: compounds producing H2O2 with reducing agent – biochemical, NIH compound library profiling, artefact control for MLSCN library redox annotation, primary screen. DTT-dependent redox cycling H2O2, phenol red/HRP absorbance; 100% = 100 µM peroxide control, 0% = buffer. activation, % at 10 µM. 0.03% of 200,000 active;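 active = activation of at least 50% relative to the plate's high and low controls in the primary single-dose screen; inactive = activation below 50%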;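 also: compound incubated with DTT at 0.8 mM final as the reducing agent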
b-catenin transl: beta-catenin nuclear translocation modulation; AID 1665; nuclear translocation activity, % at 5 µM; HeLa beta-catenin nuclear translocation, immunofluorescence imaging; 0.3% of 190,000 active;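 active = nuclear translocation activity above 50% at 5 µM, with a well cell count of 50 or more; inconclusive = wells under 50 cells across six images, flagged as toxic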;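 also: per-cell ratio of nuclear to cytoplasmic median beta-catenin stain intensity; plate controls were DMSO negative control for no effect and GSK-3 inhibitor IX positive control for full effect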
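System: HeLa cells, endogenous beta-catenin; compound dosing: 5 µM primary single dose, 0.1% DMSO, 0.02–20 µM confirmation series; incubation: 24 h compound exposure at 37°C, 5% CO2; signal: beta-catenin immunofluorescence imaging with DAPI; evaluation: % activation, nuclear-to-cytoplasmic median beta-catenin signal ratio per cell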
KCC2 sec1: KCC2 (human) modulation, secondary assay; AID 1713; normalised thallium flux (F/F0 slope) at 10 µM; shares compounds with Cl transport mod; 15% of 3,700 active; HEK293-KCC2, thallium flux, FluoZin2 fluorescence; active compounds read high;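 active = thallium flux slope above the same plate's solvent-only control mean plus 3 SD; inconclusive = the two replicate wells disagree; inactive = no significant difference from solvent-only control wells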
KCC2 bumet counter: thallium flux despite bumetanide block in KCC2 cells, secondary assay 3; normalized thallium flux at 10 µM; HEK293-KCC2 + bumetanide/ouabain, thallium flux FluoZin2; active compounds read high; shares compounds with Cl transport mod; 49% of 3,700 active;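 active = thallium entry rate above the same plate's blocked-transporter control wells by more than 3 SD; inconclusive = the two repeat wells disagree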;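 also: raw slope of fluorescence over initial fluorescence between 10 and 20 s after thallium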
KCC2 secondary2: KCC2 (human) modulation, second secondary assay; 23% of 3,700 active; HEK293-KCC2, thallium flux FluoZin2 fluorescence; actives lie on both sides; F/F0 rise rate, 10–20 s post-thallium; shares compounds with Cl transport mod; normalized thallium flux at 10 µM;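 active = thallium flux slope more than 3 SD above or below the plate's solvent-only control mean, mostly below; inconclusive = the two repeat wells disagreed; inactive = no significant shift from solvent-only controls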;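 also: raw slope with 0.1% DMSO as baseline and bumetanide as block control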
HEK293 Tl flux: acts in parental HEK cells, KCC2 counter-screen; shares compounds with Cl transport mod; HEK293 parental cells, thallium flux FluoZin2, ouabain; baseline-ratio fluorescence slope, 10–20 s after thallium; 46% of 3,700 active; thallium flux rate (normalised fluorescence) at 10 µM;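 active = thallium flux rate significantly above the same plate's solvent-only control wells, beyond their mean plus 3 SD; inconclusive = the two replicate wells gave conflicting results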
KCC2 retest ouab: modulates human KCC2 on retest with ouabain; raw Tl+ flux slope (below DMSO = inhibition, above = activation) at 10 µM; 48% of 3,700 active; shares compounds with Cl transport mod; AID 1717; HEK293-KCC2, thallium flux FluoZin2 fluorescence; bidirectional: low = inhibitor, high = activator;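 active = thallium flux slope beyond 3 SD from same-plate DMSO control mean in most replicates, usually higher, sometimes lower; inconclusive = repeat tests gave conflicting results; inactive = no significant difference from controls in most replicates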;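 also: slope of initial-normalized fluorescence between seconds 10 and 20 after thallium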
HEK counter2: counter-screen for KCC2 modulators: effect in parental HEK293 cells | shares compounds with Cl transport mod | thallium flux FluoZin-2 fluorescence slope | thallium flux slope at 10 µM | 33% of 3,700 active | AID 1718;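 active = thallium flux slope above the same plate's solvent-control mean plus 3 SD in both duplicate wells; inconclusive = duplicate wells that disagreed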;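 also: run without ouabain in cells lacking the KCC2 cotransporter; slope of fluorescence scaled to its starting value between 10 and 20 s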
The depositor's hits bear a star; i = inactive; ? = inconclusive; . = no result shown.

SMILES | MT stabilizer | Cl transport mod | ROMK primary | DTT redox prof | b-catenin transl | KCC2 sec1 | KCC2 bumet counter | KCC2 secondary2 | HEK293 Tl flux | KCC2 retest ouab | HEK counter2
CC1C/C(=N\NC(=O)c2ccc(NS(=O)(=O)c3ccc(Br)cc3)cc2)CC(C)(C)C1 (configuration not stated) | 2.4 | -0.385 | -0.871 | -0.2 | -5.6 | . | . | . | . | . | .
CCCCn1c(SCC(N)=O)nc2c(sc3ccccc32)c1=O | 2.2 | 0.599 | -0.775 | 0.7 | . | . | . | . | . | . | .
O=C(NC(=S)Nc1cnc2ccccc2c1)c1ccccc1 | 3.8 | 20.5* | 0.581 | 8.7 | 2.3 | ? | 0.0411* | 0.0325 | 0.0123* | 0.022* | 0.0147*
CN(C)c1ccc(/C=C/C(=O)c2c(O)c3ccccc3oc2=O)cc1 | . | i | . | . | -0.7 | . | . | . | . | . | .
COc1ccc([C@H]2[C@H](C(=O)OC(C)(C)C)N3N=Cc4ccccc4C3C23C(=O)c2ccccc2C3=O)cc1OC (some centres not stated) | 2.7 | -0.601 | . | 0.1 | -2.0 | . | . | . | . | . | .
Cc1nn(-c2ccccc2)nc1C(=O)NNC(=O)c1ccc(C(F)(F)F)cc1 | . | 21.6* | 1.61 | . | 0.0 | 0.0227* | 0.0973* | 0.0345 | 0.0352* | 0.0551* | 0.0168*
CCC(CC)C1C(C#N)=C(N)Oc2n[nH]c(C)c21 (configuration not stated) | 10.4 | . | -0.484 | 0.1 | -2.6 | 0.0108 | 0.00722 | 0.0324 | 0.00361 | 0.0164* | 0.0109
O=c1nc(-c2ccccc2)n(-c2ccccc2)[nH]1 | 2.0 | -1.03 | 0.305 | -0.2 | -4.3 | . | . | . | . | . | .
CCOc1cccc(-c2cc(-c3n[nH]c(=S)n3CC)c3ccccc3n2)c1 | 2.0 | . | 1.75 | -5.0 | -3.2 | 0.00894 | 0.0724* | 0.0306 | 0.0152* | ? | ?
N=C1SCC(=O)N1c1ncc(Cc2ccccc2Cl)s1 | 5.0 | 10.7* | -0.0933 | -0.5 | -2.1 | 0.0112 | 0.0195* | 0.0301 | 0.0137* | ? | 0.0115
COc1cccc(OCC(=O)NNC(=S)Nc2ccc(Cl)cc2Cl)c1 | 1.7 | 5.54* | 1.01 | -0.1 | 2.8 | 0.00738 | 0.0148* | 0.0282 | 0.0139* | ? | 0.0139*
Cc1ccccc1-c1nc(CS(=O)(=O)CC(=O)NCc2ccccc2)c(C)o1 | 3.0 | -5.05* | . | -0.1 | -1.8 | 0.00525 | 0.0049 | ? | 0.00735 | ? | 0.0111
N=C1/C(=C\c2ccc(-c3cc(Cl)cc(Cl)c3)o2)C(=O)N=C2SC=C(c3ccccc3)N12 | 6.6 | 1.55 | . | 0.7 | -0.6 | . | . | . | . | . | .
CCn1c(O)c(N=NC(=O)c2cccs2)c2ccccc21 | 1.8 | 8.79* | -0.404 | -0.5 | -4.0 | ? | 0.0285* | 0.0319 | 0.0135* | 0.0269* | 0.0115*
O=C(N/N=C\c1c(O)ccc2ccccc12)c1ccc(Cn2cccn2)o1 | 2.9 | . | -1.11 | -0.4 | . | . | . | . | . | . | .
Nc1nc(NCCCN2CCOCC2)nc(NCc2ccccc2)c1[N+](=O)[O-] | . | -0.568 | . | . | 7.0 | . | . | . | . | . | .
N#C/C(=C\c1cn(-c2ccccc2)nc1-c1cccnc1)c1nnc2n1CCCCC2 | 2.3 | . | 0.116 | 0.2 | . | 0.00566 | 0.0047 | 0.0236* | 0.00848 | ? | 0.0105
COc1cccc(COCC(O)Cn2cnc3cc(C)c(C)cc32)c1 (configuration not stated) | 1.9 | -0.818 | 0.239 | -0.8 | 2.0 | . | . | . | . | . | .
O=C(N/N=C/c1ccco1)c1ccc(Br)o1 | 2.7 | 0.548 | 0.927 | -4.4 | -0.9 | . | . | . | . | . | .
CC(=O)/C=C(\C)N=Nc1c(O)[nH]c2ccccc12 | . | 0.459 | 0.0936 | . | 0.2 | . | . | . | . | . | .
O=C(CSc1ncnc2c(-c3ccc(Cl)cc3)nsc12)c1ccccc1 | 10.5 | . | 0.0183 | -0.3 | 0.6 | 0.0135* | 0.028* | 0.029 | 0.0182* | ? | 0.0105*
Cc1ccc(CSCC(=O)NCc2cccs2)cc1 | 1.3 | -1.16 | -0.6 | -0.7 | -0.7 | . | . | . | . | . | .
CCC(CC)C1C(C#N)=C(N)Oc2n[nH]c(-c3ccccc3)c21 (configuration not stated) | 5.3 | . | -0.366 | 0.2 | 5.3 | . | . | . | . | . | .
CC(C)c1ccc2[nH]c(O)c(N=NC(=S)NCCc3ccccc3)c2c1 | 3.2 | 0.0213 | . | 0.8 | 1.8 | . | . | . | . | . | .
CC(C)CC(CC(C)C)=NNC(=O)c1ccc2c(c1)OCO2 | 2.6 | 3.94* | -0.0923 | -0.3 | -3.4 | 0.00609 | 0.0049 | 0.0289 | 0.00799 | 0.0177 | 0.0098
SMILES | MT stabilizer | Cl transport mod | ROMK primary | DTT redox prof | b-catenin transl | KCC2 sec1 | KCC2 bumet counter | KCC2 secondary2 | HEK293 Tl flux | KCC2 retest ouab | HEK counter2
CC1=NN(C(=O)Cc2ccccc2)C(O)(c2cccnc2)C1 (configuration not stated) | 3.9 | . | . | -1.3 | -0.8 | . | . | . | . | . | .
O=C(/C=C/c1ccccc1)N1CCC(Cc2ccccc2)CC1 | 1.2 | . | . | 2.0 | 0.2 | 0.00683 | 0.00605 | 0.0274 | 0.00682 | 0.0138* | 0.0103
O=c1nc(SCc2ccccc2Cl)nc(-c2ccc(Cl)cc2)[nH]1 | . | 67.4* | 0.474 | . | 0.0 | 0.00908 | 0.00679 | 0.0357 | ? | ? | 0.00938
Nc1nnn(CC(=O)N/N=C/C=C/c2ccccc2)n1 | . | 0.751 | . | . | 0.1 | . | . | . | . | . | .
N#CCCN(Cc1cccs1)C(=O)Nc1ccccc1 | . | 0.522 | 0.504 | . | -0.4 | . | . | . | . | . | .
O=c1nc(SCc2c(F)cccc2Cl)nc(-c2ccc(Cl)cc2)[nH]1 | . | -1.67 | 0.0077 | . | 0.5 | . | . | . | . | . | .
S=C(NCCCc1ccccc1)Nc1ccc(Cl)cc1 | 2.0 | -3.74* | -1.27 | -0.2 | 1.2 | 0.00713 | 0.0055 | 0.029 | 0.00732 | 0.0316* | 0.00994
Cc1ccc2c(Cl)cc(Cl)c(OCC(=O)N(C(C)C)C(C)C)c2n1 | 3.4 | 4.03* | . | -0.1 | 0.0 | 0.0161 | 0.014* | 0.0284 | 0.0105* | 0.0186 | 0.0118
O=C(COC(=O)C1CC(O)CN1S(=O)(=O)c1ccc(Cl)cc1)c1ccccc1Cl (configuration not stated) | 2.7 | -1.14 | . | -0.5 | -1.5 | . | . | . | . | . | .
Clc1ccc(-c2nnc3sc(Cc4cccs4)nn23)c(Cl)c1 | 2.9 | . | -1.36 | -1.0 | -4.6 | 0.0086 | 0.00729 | 0.034 | 0.00681 | 0.0175* | 0.0114*
